Data set [1] concerns the target T1, Bifunctional epoxide hydrolase 2 (Homo sapiens, UniProt P34913).
T1 sequence (P34913 whole entry): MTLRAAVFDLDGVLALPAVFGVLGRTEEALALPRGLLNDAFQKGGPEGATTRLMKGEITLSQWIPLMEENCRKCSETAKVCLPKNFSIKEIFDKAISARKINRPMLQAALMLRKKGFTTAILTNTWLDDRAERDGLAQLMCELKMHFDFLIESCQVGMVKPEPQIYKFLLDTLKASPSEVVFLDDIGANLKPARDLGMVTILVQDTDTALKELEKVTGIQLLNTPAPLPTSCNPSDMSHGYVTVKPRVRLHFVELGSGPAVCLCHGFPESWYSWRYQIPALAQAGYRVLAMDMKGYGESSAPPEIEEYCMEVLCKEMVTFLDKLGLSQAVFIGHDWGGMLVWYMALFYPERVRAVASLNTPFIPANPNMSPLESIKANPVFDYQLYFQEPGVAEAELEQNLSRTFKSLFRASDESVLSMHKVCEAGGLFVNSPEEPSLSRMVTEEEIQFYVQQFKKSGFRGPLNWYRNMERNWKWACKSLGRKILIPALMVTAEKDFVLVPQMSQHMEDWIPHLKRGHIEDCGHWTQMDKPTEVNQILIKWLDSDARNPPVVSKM
As to the kind of experiment: Inhibition of human recombinant soluble Epoxide hydrolase.

Data set [2] in a line: Solubility in sodium phosphate buffer at pH 7.4. It counts as physicochemical. The method, boiled down: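 Solubility measured in sodium phosphate buffer, 100 mM, pH 7.4, following a previously described procedure.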

Consider `O=C(CCCCCNC(=O)NC1CCCCC1)N[C@@H](Cc1ccccc1)C(=O)N1CCC[C@H]1C(=O)O`, for which the IC50 in data set [1] came out at 100 nM. Moreover, in data set [2], the solubility is above 500 µM.

For the compound `O=C(CCCCCNC(=O)NC1CCCCC1)N[C@@H](Cc1ccccc1)C(=O)N[C@@H](CO)C(=O)O`, the concentration for half-maximal inhibition (IC50) in data set [1] was 2400 nM. The solubility in data set [2] is above 500 µM.

`O=C(CCCCCNC(=O)NC1CCCCC1)N[C@@H](Cc1ccccc1)C(=O)N[C@@H](Cc1ccccc1)C(=O)O`: the IC50 in data set [1] is 100 nM. In data set [2], this compound came in with a solubility above 500 µM.

Turning to `CSCC[C@H](NC(=O)[C@H](Cc1ccccc1)NC(=O)CCCCCNC(=O)NC1CCCCC1)C(=O)O`, the 50% inhibitory concentration (IC50) in data set [1] was 870 nM. This compound also registered a solubility in data set [2] above 500 µM.

As to `O=C(NCCCCCC(=O)N1CCC[C@H]1C(=O)O)NC12CC3CC(CC(C3)C1)C2`, the IC50 in data set [1] is above 100000 nM. This compound returned a solubility in data set [2] above 500 µM.

Turning to `O=C(CCCCCNC(=O)NC1CCCCC1)N[C@@H](Cc1ccccc1)C(=O)N[C@@H](Cc1cnc[nH]1)C(=O)O`, in data set [1], the half-maximal inhibitory concentration (IC50) is 5500 nM. Further, the solubility in data set [2] was above 500 µM.

Turning to `O=C(CCCCCNC(=O)NC12CC3CC(CC(C3)C1)C2)N[C@@H](Cc1ccc(O)cc1)C(=O)O`, the IC50 in data set [1] was 80000 nM. The compound further returned a solubility in data set [2] above 500 µM.

As for `C[C@H](NC(=O)[C@H](Cc1ccccc1)NC(=O)CCCCCNC(=O)NC1CCCCC1)C(=O)O`, the concentration for half-maximal inhibition (IC50) in data set [1] is 260 nM. For the same compound, the solubility in data set [2] was above 500 µM.

Consider `N=C(N)NCCC[C@H](NC(=O)[C@H](Cc1ccccc1)NC(=O)CCCCCNC(=O)NC1CCCCC1)C(=O)O`, for which the IC50 in data set [1] was 2100 nM. The solubility in data set [2] is above 500 µM.

Consider `O=C(O)CCCCCNC(=O)NC12CC3CC(CC(C3)C1)C2`, for which the IC50 in data set [1] is above 100000 nM.

Consider `COC(=O)CCCCCNC(=O)NC12CC3CC(CC(C3)C1)C2`, for which the IC50 in data set [1] was found to be 1800 nM.

Turning to `O=C(CCCCCNC(=O)NC1CCCCC1)N[C@@H](Cc1ccccc1)C(=O)N[C@@H](Cc1ccc(O)cc1)C(=O)O`, the half-inhibitory concentration (IC50) in data set [1] was 230 nM. Moreover, the solubility in data set [2] was above 500 µM.

In the case of `O=C(O)CNC(=O)[C@H](Cc1ccccc1)NC(=O)CCCCCNC(=O)NC1CCCCC1`, in data set [1], the IC50 was 1500 nM. This compound also showed a solubility in data set [2] above 500 µM.

Consider `CC(C)[C@H](NC(=O)[C@H](Cc1ccccc1)NC(=O)CCCCCNC(=O)NC1CCCCC1)C(=O)O`, for which the half-inhibitory concentration (IC50) in data set [1] amounted to 100 nM. Moreover, in data set [2], the solubility is above 500 µM.

Consider `CC[C@H](C)[C@H](NC(=O)[C@H](Cc1ccccc1)NC(=O)CCCCCNC(=O)NC1CCCCC1)C(=O)O`, for which, in data set [1], the IC50 came out at 130 nM. Besides, the solubility in data set [2] is above 500 µM.

As to `O=C(O)C[C@H](NC(=O)[C@H](Cc1ccccc1)NC(=O)CCCCCNC(=O)NC1CCCCC1)C(=O)O`, the IC50 in data set [1] is above 100000 nM. Moreover, in data set [2], the solubility was above 500 µM.

With `CC(O)[C@H](NC(=O)CCCCCNC(=O)NC12CC3CC(CC(C3)C1)C2)C(=O)O` (stereo partly specified), the IC50 in data set [1] was above 100000 nM. Also, the solubility in data set [2] is above 500 µM.

In the case of `O=C(O)CC[C@H](NC(=O)[C@H](Cc1ccccc1)NC(=O)CCCCCNC(=O)NC1CCCCC1)C(=O)O`, in data set [1], the IC50 was above 100000 nM. This compound displayed a solubility in data set [2] above 500 µM.

With `O=C(CCCCCNC(=O)NC12CC3CC(CC(C3)C1)C2)N[C@@H](CO)C(=O)O`, the IC50 in data set [1] was above 100000 nM. The solubility in data set [2] was above 500 µM.

Consider `O=C(CCCCCNC(=O)NC12CC3CC(CC(C3)C1)C2)N[C@@H](Cc1c[nH]c2ccccc12)C(=O)O`, for which, in data set [1], the concentration for half-maximal inhibition (IC50) came out at 41000 nM. In addition, the solubility in data set [2] is above 500 µM.

In the case of `CC(C)[C@H](NC(=O)CCCCCNC(=O)NC12CC3CC(CC(C3)C1)C2)C(=O)O`, the IC50 in data set [1] came out at 55000 nM. Also, the solubility in data set [2] was above 500 µM.

Turning to `O=C(CCCCCNC(=O)NC1CCCCC1)N[C@@H](Cc1ccccc1)C(=O)N[C@@H](Cc1c[nH]c2ccccc12)C(=O)O`, in data set [1], the 50% inhibitory concentration (IC50) stood at 100 nM. In addition, the solubility in data set [2] is above 500 µM.

As for `CC(C)C[C@H](NC(=O)[C@H](Cc1ccccc1)NC(=O)CCCCCNC(=O)NC1CCCCC1)C(=O)O`, the concentration for half-maximal inhibition (IC50) in data set [1] is 880 nM. The compound also registered a solubility in data set [2] above 500 µM.

As to `C[C@H](O)[C@H](NC(=O)[C@H](Cc1ccccc1)NC(=O)CCCCCNC(=O)NC1CCCCC1)C(=O)O`, the half-inhibitory concentration (IC50) in data set [1] was determined as 1300 nM. In data set [2], this compound returned a solubility above 500 µM.

As a reminder, the IC50 is the concentration needed to halve the response being measured. One may read the solubility as how much of the substance goes into solution per volume. The low end stands for little dissolved substance, the high end for much dissolved substance.

These data come from ChEMBL document CHEMBL1137287, “Peptidyl-urea based inhibitors of soluble epoxide hydrolases” (Bioorg Med Chem Lett, 2006).
